Experimental data reported in ChEMBL document CHEMBL1127613, “Synthesis and pharmacological properties of 11-hydroxy-3-(1',1'-dimethylheptyl)hexahydrocannabinol: a high-affinity cannabinoid agonist” (1994).

Tests used:
Format in all cases: functional
Mus musculus [1] = assay: Compound was evaluated for reduction of rectal temperature at 60 min in mouse when administered intravenously; settings: iv, 1 h
Procedure, shortened: (§1)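 Mice given the analog by intravenous injection, then run through a tetrad. Spontaneous activity is scored at 5–15 min, tail-flick at 20 min, rectal temperature at 60 min and ring immobility at 90 min after injection. ED50 comes from log dose–response linear regression over n = 4–7 active doses, with standard error estimated by ALLFIT.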

Mus musculus [2] = assay: Compound was evaluated for inhibition of spontaneous activity at 5-15 min in mouse when administered intravenously; settings: iv; procedure, shortened: as §1
Mus musculus [3] = assay: Compound was evaluated for inhibition of tail-flick response at 20 min in mouse when administered intravenously; settings: iv; procedure, shortened: as §1
Mus musculus [4] = assay: Compound was evaluated for production of ring immobility at 90 min in mouse when administered intravenously; settings: iv, 1.5 h; procedure, shortened: as §1

CCCCCCC(C)(C)c1cc(O)c2c(c1)OC(C)(C)[C@H]1CC[C@H](CO)C[C@H]21
ED50 (Mus musculus [1]): 6.9 mg/kg | ED50 (Mus musculus [2]): 0.77 mg/kg | ED50 (Mus musculus [3]): 0.58 mg/kg | ED50 (Mus musculus [4]): 2.5 mg/kg

CCCCCCC(C)(C)c1cc(O)c2c(c1)OC(C)(C)[C@@H]1CC[C@@H](CO)C[C@@H]21
ED50 (Mus musculus [1]): 0.037 mg/kg | ED50 (Mus musculus [2]): 0.0054 mg/kg | ED50 (Mus musculus [3]): 0.0018 mg/kg | ED50 (Mus musculus [4]): 0.027 mg/kg

CCCCCc1cc(O)c2c(c1)OC(C)(C)C1CCC(C)=C[C@@H]21 (single isomer, unassigned) [DRONABINOL]
ED50 (Mus musculus [1]): 1.42 mg/kg | ED50 (Mus musculus [2]): 1.01 mg/kg | ED50 (Mus musculus [3]): 1.42 mg/kg | ED50 (Mus musculus [4]): 1.51 mg/kg
